From ChEMBL document CHEMBL4308903, “Synthesis of amides from (E)-3-(1-chloro-3,4-dihydronaphthalen-2-yl)acrylic acid and substituted amino acid esters as NorA efflux pump inhibitors of Staphylococcus aureus” (Bioorg Med Chem, 2019) come the findings set out here.

As a reminder, the inhibition is how much of the control response was suppressed.

Each structure is given as a SMILES string. Activity calls are given as the source filed them. No cut-off for these calls is given here.

Data set [1] deals with Staphylococcus aureus. In words: Growth inhibition of Staphylococcus aureus 1199 at 50 ug/ml by broth microdilution method. It is filed as organism-based. In general terms: In broth dilution the organism is exposed to a series of concentrations in liquid medium.
Data set [2] deals with T1, Quinolone resistance protein NorA (Staphylococcus aureus) (UniProt P0A0J7).
T1 sequence (whole entry): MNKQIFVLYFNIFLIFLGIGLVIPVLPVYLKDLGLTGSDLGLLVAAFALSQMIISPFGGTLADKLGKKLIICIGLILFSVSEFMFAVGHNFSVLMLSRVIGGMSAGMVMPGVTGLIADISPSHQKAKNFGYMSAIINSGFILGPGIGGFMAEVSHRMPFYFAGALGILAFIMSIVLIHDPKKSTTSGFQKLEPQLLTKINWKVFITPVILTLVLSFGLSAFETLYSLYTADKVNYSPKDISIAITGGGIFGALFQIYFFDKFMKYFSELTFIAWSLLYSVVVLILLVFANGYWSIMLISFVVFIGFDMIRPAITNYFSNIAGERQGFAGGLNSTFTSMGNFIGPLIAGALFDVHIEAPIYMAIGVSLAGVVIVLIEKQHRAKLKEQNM
In words: Inhibition of NorA Staphylococcus aureus 1199B assessed as reduction in ethidium bromide efflux at 6.25 to 50 uM measured at 5 mins interval for 30 mins by fluorescence assay relative to control.

The subject of data set [3] is Staphylococcus aureus. In words: Potentiation of ciprofloxacin-induced antibacterial activity in norA-deleted Staphylococcus aureus K1758 assessed as reduction in ciprofloxacin MIC at 0.8 to 50 ug/ml by broth checkerboard microdilution method relative to control. It is filed as functional. In short, it runs like this: (§1)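 Broth checkerboard microdilution in cation-adjusted Mueller–Hinton broth. Compounds tested at seven concentrations (50-0.7 μg/mL) against twofold serial dilutions of ciprofloxacin (32-0.06 μg/mL). MEC is the minimum concentration that lowers the ciprofloxacin MIC fourfold. Piperine and SK-20 served as reference EPIs.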

Data set [4] deals with Staphylococcus aureus. In words: Potentiation of ciprofloxacin-induced antibacterial activity in Staphylococcus aureus 1199 assessed as reduction in ciprofloxacin MIC at 0.8 to 50 ug/ml by broth checkerboard microdilution method relative to control. In kind it is functional. In short, it runs like this:
as §1

Data set [5] has as its target T1, Quinolone resistance protein NorA (Staphylococcus aureus). Briefly: Inhibition of NorA in Staphylococcus aureus 1199B assessed as […] at 25 uM measured at 5 mins interval for 60 mins by fluorescence assay relative to control. The conditions noted are these: in the assay text read “for 30 mins” for “for 60 mins”. An outline of the steps: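 Ethidium bromide accumulation measured in SA-1199B cells preloaded with ethidium bromide, with compound at 25 μM. Fluorescence gain (excitation 530 nm, emission 600 nm) recorded at 5-min intervals.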

The test system of data set [6] is Staphylococcus aureus. Briefly: Growth inhibition of norA-deleted Staphylococcus aureus K1758 at 50 ug/ml by broth microdilution method. It is filed as organism-based. In short, it runs like this:
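MIC determined by broth microdilution in cation-adjusted Mueller–Hinton broth following CLSI guidelines. MIC is the lowest concentration giving no visible growth.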

In data set [7] the target is T1, Quinolone resistance protein NorA (Staphylococcus aureus). In words: Inhibition of NorA in Staphylococcus aureus 1199B assessed as reduction in ethidium bromide efflux at 50 uM measured over 5 mins interval for 30 mins by fluorescence assay relative to control.
The target is the same in data set [8]. Briefly: Inhibition of NorA in Staphylococcus aureus 1199B assessed as assessed as potentiation of ciprofloxacin-induced antibacterial activity by measuring reduction in ciprofloxacin MIC at 25 to 50 ug/ml by broth checkerboard microdilution method relative to control. An outline of the steps: as §1
The target is the same in data set [9]. Briefly: Inhibition of NorA in Staphylococcus aureus 1199B assessed as minimum concentration required to effectively reduce ciprofloxacin MIC by four fold by broth checkerboard microdilution method. An outline of the steps:
as §1

The subject of the next data set is HepG2. Briefly: Cytotoxicity against human HepG2 cells assessed as reduction in cell viability at 100 uM after 24 hrs by MTT assay. The conditions noted are these: hepg2, 24 h. In kind it is cell-based. An outline of the steps:
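HepG2 monolayer (1×10^6 cells/well) in high-glucose DMEM exposed to 50 and 100 μM in triplicate for 24 h at 37°C, 5% CO2. MTT added, then formazan absorbance read at 570 nm. Percent cytotoxicity calculated against tamoxifen positive control (10 and 20 µg/mL) and untreated healthy cells.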
In general terms: Formazan colour is commonly taken as a measure of viable cells.

The target of data set [10] is T1, Quinolone resistance protein NorA (Staphylococcus aureus). In words: Inhibition of NorA in Staphylococcus aureus 1199B assessed as reduction in ethidium bromide efflux at 50 uM measured after 5 mins by fluorescence assay relative to control. An outline of the steps:
(§2)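 SA-1199B grown on tryptone soya agar. Ethidium bromide efflux followed by fluorescence (excitation 530 nm, emission 600 nm) over 5 min with compound at 0–50 μM. Run in triplicate. Percent inhibition calculated from mean values against the no-inhibitor control.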

Data set [11] has the same target. Briefly: Inhibition of NorA Staphylococcus aureus 1199B assessed as reduction in ethidium bromide efflux at 6.25 to 50 uM measured after 5 mins by fluorescence assay relative to control. An outline of the steps:
as §2

Data set [12] deals with Staphylococcus aureus. Briefly: Potentiation of ciprofloxacin-induced antibacterial activity in Staphylococcus aureus 1199 assessed as minimum concentration required to effectively reduce ciprofloxacin MIC by four fold by broth checkerboard microdilution method. The conditions noted are these: read-out: MEC. It is filed as functional. An outline of the steps:
as §1

`COC(=O)[C@H]1[C@H]2C[C@@H]3c4[nH]c5cc(OC)ccc5c4CCN3C[C@H]2C[C@@H](OC(=O)c2cc(OC)c(OC)c(OC)c2)[C@@H]1OC` [RESERPINE]: the “growth inhibition (GI)” value in the data set on Staphylococcus aureus [1] and in the data set with Staphylococcus aureus [6] was “Non-Toxic” throughout. For the same compound, the inhibition entry in [2] and in data set [5] was “Active” each time. Also, the “fold change (FC)” value is listed as 0 in the data set on Staphylococcus aureus [3] and 2 with Staphylococcus aureus [4].
For `COC(=O)[C@H](Cc1ccc(O)cc1)NC(=O)/C=C/C1=C(Cl)c2ccccc2CC1`, the “growth inhibition (GI)” value with Staphylococcus aureus [1] and in the data set with Staphylococcus aureus [6] was “Non-Toxic” in each case. Moreover, the inhibition in data set [2] is above 80%; in data set [7], 85.2%. Besides, the figures for the “fold change (FC)” value (in the data set with Staphylococcus aureus [3]; in the data set on Staphylococcus aureus [4]; in data set [8]) were 0, 4 and 16, respectively. In addition, the inhibition entry in data set [5] is “Active”. Further, the MEC in data set [9] was 1.5 µg/mL. For the same compound, in the data set on HepG2, the Activity result was “Non-Toxic”.
`COC(=O)[C@H]1CCCN1C(=O)/C=C/C1=C(Cl)c2ccccc2CC1`: the “growth inhibition (GI)” value in the data set on Staphylococcus aureus [1] and in the data set with Staphylococcus aureus [6] was “Toxic” each time. Further, the “fold change (FC)” value with Staphylococcus aureus [3] and in the data set on Staphylococcus aureus [4] was 0 throughout. Moreover, the MEC in data set [9] turned out to be 12.5 µg/mL. Moreover, the inhibition in [10] came to 52.6%.
`COC(=O)[C@H](Cc1c[nH]c2ccccc12)NC(=O)/C=C/C1=C(Cl)c2ccccc2CC1`: the “growth inhibition (GI)” value in the data set on Staphylococcus aureus [1] and in the data set with Staphylococcus aureus [6] was “Non-Toxic” each time. In addition, the results for the inhibition in data set [2] and in data set [7] were above 80% and 83.9%, respectively. The “fold change (FC)” value in the data set with Staphylococcus aureus [3] is 0; in the data set with Staphylococcus aureus [4], 4; in data set [8], 16. The inhibition result in [5] is “inactive”. Also, the MEC in data set [9] stood at 1.5 µg/mL. In addition, in the data set with HepG2, the Activity entry was “Non-Toxic”.
As to `COC(=O)C(C)(C)NC(=O)/C=C/C1=C(Cl)c2ccccc2CC1`, the “growth inhibition (GI)” value with Staphylococcus aureus [1] and in the data set on Staphylococcus aureus [6] was “Non-Toxic” in each case. In addition, the “fold change (FC)” value in the data set on Staphylococcus aureus [3] and with Staphylococcus aureus [4] was 0 in each case. For the same compound, in [9], the MEC is 12.5 µg/mL. In data set [10], the inhibition amounted to 41.4%.
Take `COC(=O)CNC(=O)/C=C/C1=C(Cl)c2ccccc2CC1`: the “growth inhibition (GI)” value in the data set on Staphylococcus aureus [1] and in the data set with Staphylococcus aureus [6] was “Non-Toxic” each time. Also, the “fold change (FC)” value in the data set on Staphylococcus aureus [3] and in the data set with Staphylococcus aureus [4] was 0 each time. Further, in data set [9], the MEC was above 50 µg/mL.
Take `COC(=O)CCNC(=O)/C=C/C1=C(Cl)c2ccccc2CC1`: the “growth inhibition (GI)” value with Staphylococcus aureus [1] and in the data set on Staphylococcus aureus [6] was “Non-Toxic” throughout. Also, the “fold change (FC)” value with Staphylococcus aureus [3] and with Staphylococcus aureus [4] was 0 throughout. For the same compound, the MEC in data set [9] worked out at 25 µg/mL.
For `COC(=O)CCCNC(=O)/C=C/C1=C(Cl)c2ccccc2CC1`, the “growth inhibition (GI)” value in the data set with Staphylococcus aureus [1] and in the data set on Staphylococcus aureus [6] was “Non-Toxic” throughout. Besides, the “fold change (FC)” value in the data set on Staphylococcus aureus [3] and in the data set with Staphylococcus aureus [4] was 0 each time. Also, in data set [9], the MEC is above 50 µg/mL.
Consider `COC(=O)[C@@H](NC(=O)/C=C/C1=C(Cl)c2ccccc2CC1)C(C)C`, for which the “growth inhibition (GI)” value in the data set on Staphylococcus aureus [1] and in the data set with Staphylococcus aureus [6] was “Non-Toxic” in each case. Besides, the “fold change (FC)” value in the data set on Staphylococcus aureus [3] is 0; in the data set on Staphylococcus aureus [4], 2. For the same compound, the inhibition in data set [11] and in data set [10] was 67.2% in each case. For the same compound, the MEC in data set [9] was found to be 3.12 µg/mL.
With `COC(=O)CC1(NC(=O)/C=C/C2=C(Cl)c3ccccc3CC2)CCCCC1`, the “growth inhibition (GI)” value in the data set with Staphylococcus aureus [1] and in the data set with Staphylococcus aureus [6] was “Non-Toxic” throughout. Besides, the “fold change (FC)” value in the data set on Staphylococcus aureus [3] and in the data set on Staphylococcus aureus [4] was 0 each time. Also, the MEC in data set [9] was above 50 µg/mL.
Take `CCC(/C=C/C(=O)N1CCCCC1)=C\c1ccc2c(c1)OCO2`: the “growth inhibition (GI)” value in the data set with Staphylococcus aureus [1] and in the data set with Staphylococcus aureus [6] was “Non-Toxic” throughout. Also, the entries for the “fold change (FC)” value in the data set on Staphylococcus aureus [3] and in the data set with Staphylococcus aureus [4] were 0 and 4, respectively. In data set [7], the inhibition turned out to be 68.8%. Also, the MEC in data set [9] is 6.25 µg/mL.
Regarding `COC(=O)[C@@H]1CCCN1C(=O)/C=C/C1=C(Cl)c2ccccc2CC1`, the “growth inhibition (GI)” value with Staphylococcus aureus [1] and in the data set on Staphylococcus aureus [6] was “Non-Toxic” throughout. For the same compound, the results for the “fold change (FC)” value in the data set with Staphylococcus aureus [3] and in the data set on Staphylococcus aureus [4] were 0 and 2, respectively. Also, the minimal effective concentration with Staphylococcus aureus [12] was 50 µg/mL. The inhibition was above 80% in data set [11] and 80.3% in [10]. Besides, the MEC in [9] was determined as 6.25 µg/mL.
In the case of `COC(=O)[C@H](C)NC(=O)/C=C/C1=C(Cl)c2ccccc2CC1`, the “growth inhibition (GI)” value in the data set with Staphylococcus aureus [1] and in the data set with Staphylococcus aureus [6] was “Non-Toxic” in each case. For the same compound, the “fold change (FC)” value with Staphylococcus aureus [3] and in the data set on Staphylococcus aureus [4] was 0 each time. Besides, the MEC in data set [9] came out at 25 µg/mL.
For `COC(=O)CC1(NC(=O)/C=C/C2=C(Cl)c3ccccc3CC2)CCC(C(C)(C)C)CC1` (configuration not stated), the “growth inhibition (GI)” value with Staphylococcus aureus [1] and in the data set with Staphylococcus aureus [6] was “Non-Toxic” throughout. In addition, the “fold change (FC)” value in the data set with Staphylococcus aureus [3] and in the data set with Staphylococcus aureus [4] was 0 throughout. Further, in data set [9], the MEC is above 50 µg/mL.
For the compound `CC[C@@H](C)[C@H](NC(=O)/C=C/C1=C(Cl)c2ccccc2CC1)C(=O)OC`, the “growth inhibition (GI)” value with Staphylococcus aureus [1] and in the data set with Staphylococcus aureus [6] was “Non-Toxic” each time. For the same compound, the “fold change (FC)” value in the data set with Staphylococcus aureus [3] is on record as 0; with Staphylococcus aureus [4] it was 2. For the same compound, the MEC in data set [9] was 12.5 µg/mL. The inhibition in data set [10] came out at 58.2%.
For `COC(=O)[C@H](CC(C)C)NC(=O)/C=C/C1=C(Cl)c2ccccc2CC1`, the “growth inhibition (GI)” value in the data set with Staphylococcus aureus [1] and in the data set on Staphylococcus aureus [6] was “Non-Toxic” each time. For the same compound, the entries for the “fold change (FC)” value in the data set on Staphylococcus aureus [3] and with Staphylococcus aureus [4] were 0 and 2, respectively. Moreover, the MEC in data set [9] was determined as 12.5 µg/mL. In addition, the inhibition in [10] was 56.2%.
Take `COC(=O)[C@H](Cc1ccccc1)NC(=O)/C=C/C1=C(Cl)c2ccccc2CC1`: the “growth inhibition (GI)” value with Staphylococcus aureus [1] and in the data set on Staphylococcus aureus [6] was “Non-Toxic” each time. Further, the “fold change (FC)” value in the data set on Staphylococcus aureus [3] and with Staphylococcus aureus [4] was 0 throughout. The MEC in [9] was 12.5 µg/mL. Besides, the inhibition in data set [10] came out at 48%.
